Here are results for one compound from ChEMBL document CHEMBL4396917, “Synthesis and biological evaluation of novel benzylidene-succinimide derivatives as noncytotoxic antiangiogenic inhibitors with anticolorectal cancer activity in vivo” (Eur J Med Chem, 2019).

The inhibition is the drop in the measured response relative to a control, in per cent. Usually IC50 stands for the concentration that inhibits the measured activity by half.

Active and inactive are the calls of the source. The rule behind the calls is not given here.

Series [1] relates to HT-29. Description: Downregulation of HIF1-alpha mRNA expression in human HT-29 cells after 24 hrs by RT-qPCR assay. The format is functional, cell-based. The method in brief:
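HT29 cells treated with 1, 5, 10 or 20 μM for 24 h; total RNA extracted with TRIzol; SYBR Green qPCR, 40 cycles of 5 s at 95°C and 60 s at 60°C in 20-μL reactions.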

Series [2] deals with HT-29. The series is described as follows: Antiangiogenic activity against human HT-29 cells xenografted in mouse assessed as mean vessel density in tumour at 20 to 60 mg/kg, po administered every other day for 3 weeks measured at 20 days post-treatment. It counts as functional. Background: Xenograft models place foreign cells or tissue in a host animal.
The subject of series [3] is NCM460. Description: Cytotoxicity against human NCM460 cells assessed as reduction in cell growth after 72 hrs by MTT assay. As to conditions: NCM460, 72 h. It counts as cell-based. On the technique in general: Tetrazolium dyes change colour on reduction, which living cells bring about.
For series [4], the system named is HT-29. Description: Antitumor activity against human HT-29 cells xenografted in mouse assessed as increase in apoptosis in tumor at 20 to 60 mg/kg, po administered every ither day for 3 weeks and measured at 20 days post treatment by TUNEL assay. It counts as functional, organism-based.
For series [5], the system named is HT-29. Description: Induction of apoptosis in human HT-29 cells assessed as early apoptotic cells at 10 uM after 24 hrs by Annexin V-FITC/propidium iodide staining based flow cytometric analysis (reference value: 1.9%). It counts as cell-based. The conditions noted are these: ht-29, 24 h. Background: In flow cytometry, cells or beads pass a laser one at a time.

In series [6] the test system is HUVEC. Description: Induction of apoptosis in VEGF-stimulated HUVEC assessed as necrotic cells at 10 uM after 24 hrs by Annexin V-FITC/propidium iodide staining based flow cytometric analysis (reference value: 12.1%). It counts as cell-based. The conditions noted are these: human. The method in brief: (§1)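 HUVECs plated at 5×10^5 per well and treated 24 h with 1, 5, 10 or 20 μM. Detached and adherent cells were pooled, washed in ice-cold PBS and resuspended in fresh medium. 1×10^5 cells were stained with annexin-V-FITC in annexin-V buffer for 20 min in the dark, then PI (50 μg/mL) was added. Read-out by flow cytometry.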

The target in series [7] is Vascular endothelial growth factor receptor 2 (Homo sapiens) (UniProt P35968). Description: Inhibition of VEGFR2 in VEGF-stimulated HUVEC assessed as downregulation of STAT3 phosphorylation at Tyr705 residue at 1 to 10 uM pre-incubated for 2 hrs followed by VEGF stimulation and measured after 15 mins by Western blot analysis. It counts as cell-based.
Sequence of Vascular endothelial growth factor receptor 2 (Homo sapiens) (P35968 whole entry): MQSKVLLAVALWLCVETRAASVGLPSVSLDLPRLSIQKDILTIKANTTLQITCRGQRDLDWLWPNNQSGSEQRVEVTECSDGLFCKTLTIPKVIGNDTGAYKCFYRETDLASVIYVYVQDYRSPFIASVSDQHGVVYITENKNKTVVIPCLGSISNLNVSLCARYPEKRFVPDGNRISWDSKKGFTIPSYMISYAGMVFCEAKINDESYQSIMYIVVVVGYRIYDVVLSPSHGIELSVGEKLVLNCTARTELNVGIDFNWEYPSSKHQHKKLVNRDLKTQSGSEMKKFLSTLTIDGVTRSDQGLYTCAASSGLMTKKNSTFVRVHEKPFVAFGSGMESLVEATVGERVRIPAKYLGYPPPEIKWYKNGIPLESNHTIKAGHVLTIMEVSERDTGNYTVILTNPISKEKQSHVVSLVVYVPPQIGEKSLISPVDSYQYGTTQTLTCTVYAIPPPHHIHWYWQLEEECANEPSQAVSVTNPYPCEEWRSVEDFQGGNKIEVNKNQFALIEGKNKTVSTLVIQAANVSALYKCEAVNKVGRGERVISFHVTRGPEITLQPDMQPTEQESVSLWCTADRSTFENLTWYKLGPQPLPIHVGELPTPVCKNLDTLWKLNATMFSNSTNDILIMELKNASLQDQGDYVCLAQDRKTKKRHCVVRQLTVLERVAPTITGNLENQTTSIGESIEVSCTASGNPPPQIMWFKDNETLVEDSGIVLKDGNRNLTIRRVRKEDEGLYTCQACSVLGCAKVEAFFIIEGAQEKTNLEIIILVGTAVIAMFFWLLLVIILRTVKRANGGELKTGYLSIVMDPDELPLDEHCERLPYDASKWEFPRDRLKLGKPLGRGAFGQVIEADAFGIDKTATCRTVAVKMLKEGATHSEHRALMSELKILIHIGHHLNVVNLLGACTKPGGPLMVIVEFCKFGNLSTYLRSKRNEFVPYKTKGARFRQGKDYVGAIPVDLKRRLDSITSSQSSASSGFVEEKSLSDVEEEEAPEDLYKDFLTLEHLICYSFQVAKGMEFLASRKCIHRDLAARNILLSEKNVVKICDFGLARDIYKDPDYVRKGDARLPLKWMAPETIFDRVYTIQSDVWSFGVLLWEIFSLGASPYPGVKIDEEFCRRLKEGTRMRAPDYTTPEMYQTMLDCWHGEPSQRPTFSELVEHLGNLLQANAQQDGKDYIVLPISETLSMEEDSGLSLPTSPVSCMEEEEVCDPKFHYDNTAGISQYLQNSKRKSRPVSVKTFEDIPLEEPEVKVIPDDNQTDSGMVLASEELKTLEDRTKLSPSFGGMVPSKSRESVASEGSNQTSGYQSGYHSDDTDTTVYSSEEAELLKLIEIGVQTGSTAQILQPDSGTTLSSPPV
Series [8] concerns HT-29. Description: Antiangiogenic activity against human HT-29 cells xenografted in mouse assessed as reduction in formation of new blood vessels in tumour at 20 to 60 mg/kg, po administered every other day for 3 weeks measured at 20 days post-treatment. The format is functional, organism-based.
The subject of series [9] is HUVEC. The series is described as follows: Antimigratory activity in HUVEC assessed as reduction in VEGF-induced cell migration at 2.5 uM measured after 6 hrs by wound healing assay relative to control. It counts as functional. As to conditions: Homo sapiens. Summed up:
(§2)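 Confluent HUVECs starved 12 h in M200 with 2% FBS, scratched with pipette tip; fresh M200 with 25 ng/mL VEGF plus vehicle, 2.5 μM sunitinib or compound (1, 2.5 μM); wound imaged at 0, 6, 12 and 24 h by inverted microscopy.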

Series [10] has as its system HT-29. Description: Induction of apoptosis in human HT-29 cells assessed as necrotic cells at 5 uM after 72 hrs by Annexin V-FITC/propidium iodide staining based flow cytometric analysis (reference value: 1.3%). As to conditions: ht-29, 72 h. The format is cell-based.
Series [11] relates to HUVEC. Description: Effect on total FAK expression in VEGF-induced HUVEC at 1 to 20 uM pre-incubated for 2 hrs followed by VEGF stimulation and measured after 15 mins by Western blot analysis. The format is ADME, cell-based. The conditions noted are these: human, 0.25 h. Summed up:
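HUVECs serum-starved overnight, pretreated with compound (methods: 1, 2.5, 5, 10 μM for 2 h; legend: 1, 5, 10, 20 μM for 1.5 h), then VEGF 50 ng/mL (methods: VEGF165, 15 min; legend: 30 min); lysates equalized by Bradford, ~20 μg protein resolved on gradient SDS-PAGE, immunoblotted, ECL detection.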

Series [12] has as its system HT-29. The series is described as follows: Downregulation of MMP2 expression in human HT-29 cells after 24 hrs by immunoblot analysis. The format is functional, cell-based.
The subject of series [13] is HUVEC. The series is described as follows: Antimigratory activity in HUVEC assessed as reduction in VEGF-induced cell migration measured after 6 to 24 hrs by wound healing assay. It counts as functional, cell-based. The conditions noted are these: Homo sapiens. Summed up: as §2
Series [14] concerns HT-29. The series is described as follows: Antitumor activity against human HT-29 cells xenografted in mouse assessed as large areas of late apoptotic and necrotic cells in tumor at 20 to 60 mg/kg, po administered every other day for 3 weeks and measured at 20 days post treatment by H and E staining based assay. It counts as functional, organism-based.
The subject of series [15] is PC-3. The series is described as follows: Cytotoxicity against human PC3 cells assessed as reduction in cell growth after 72 hrs by MTT assay. It counts as cell-based. The conditions noted are these: PC-3, 72 h.
Series [16] is described as follows: Induction of apoptosis in human HT-29 cells assessed as viable cells at 1 uM after 24 hrs by Annexin V-FITC/propidium iodide staining based flow cytometric analysis (reference value: 80.8%). It counts as cell-based. As to conditions: read-out: Activity.
For series [17], the system named is HT-29. The series is described as follows: Cytotoxicity against human HT-29 cells assessed as reduction in cell growth after 72 hrs by MTT assay. It counts as cell-based. As to conditions: HT-29, 72 h.
Series [18] has as its system HT-29. Description: Induction of apoptosis in human HT-29 cells assessed as late apoptotic cells at 5 uM after 48 hrs by Annexin V-FITC/propidium iodide staining based flow cytometric analysis (reference value: 12.3%). The format is cell-based. The conditions noted are these: ht-29, 48 h.
Series [19] addresses Serine/threonine-protein kinase mTOR (Homo sapiens) (UniProt P42345). The series is described as follows: Inhibition of mTOR (unknown origin) at 10 uM using myelin basic protein as substrate in presence of [gamma-33P]-ATP by scintillation counting analysis relative to control. The method in brief: (§3)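 Radiometric kinase panel run by a contract lab. Kinase (5–10 mU) in 25 mM Tris pH 7.5, 0.02 mM EGTA, 0.66 mg/mL myelin basic protein, magnesium acetate and [γ-33P]-ATP (about 500 cpm/pmol). Started with Mg-ATP mix, 40 min at room temperature, stopped with 3% phosphoric acid. Spotted on P30 filters, washed in 75 mM phosphoric acid and methanol, scintillation counted. Mean ± SD of three independent experiments.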

In series [20] the test system is HUVEC. Description: Induction of apoptosis in VEGF-stimulated HUVEC assessed as necrotic cells at 5 uM after 24 hrs by Annexin V-FITC/propidium iodide staining based flow cytometric analysis (reference value: 12.1%). It counts as cell-based. As to conditions: human. Summed up:
as §1

Series [21] addresses Mitogen-activated protein kinase 3 (Homo sapiens) (UniProt P27361). Description: Inhibition of ERK1 (unknown origin) at 10 uM using myelin basic protein as substrate in presence of [gamma-33P]-ATP by scintillation counting analysis relative to control. The method in brief: as §3
The nature of series [22]: Induction of apoptosis in VEGF-stimulated HUVEC assessed as viable cells at 1 uM after 24 hrs by Annexin V-FITC/propidium iodide staining based flow cytometric analysis (reference value: 69.6%). It counts as cell-based. As to conditions: human, read-out: Activity. The method in brief:
as §1

The nature of series [23]: Induction of apoptosis in human HT-29 cells assessed as viable cells at 5 uM after 72 hrs by Annexin V-FITC/propidium iodide staining based flow cytometric analysis (reference value: 81.1%). It counts as cell-based. The conditions noted are these: read-out: Activity.
Series [24] relates to HT-29. The series is described as follows: Induction of apoptosis in human HT-29 cells assessed as late apoptotic cells at 5 uM after 72 hrs by Annexin V-FITC/propidium iodide staining based flow cytometric analysis (reference value: 12.3%). It counts as cell-based. As to conditions: ht-29, 72 h.

Sequence of Mitogen-activated protein kinase 3 (Homo sapiens) (P27361 whole entry): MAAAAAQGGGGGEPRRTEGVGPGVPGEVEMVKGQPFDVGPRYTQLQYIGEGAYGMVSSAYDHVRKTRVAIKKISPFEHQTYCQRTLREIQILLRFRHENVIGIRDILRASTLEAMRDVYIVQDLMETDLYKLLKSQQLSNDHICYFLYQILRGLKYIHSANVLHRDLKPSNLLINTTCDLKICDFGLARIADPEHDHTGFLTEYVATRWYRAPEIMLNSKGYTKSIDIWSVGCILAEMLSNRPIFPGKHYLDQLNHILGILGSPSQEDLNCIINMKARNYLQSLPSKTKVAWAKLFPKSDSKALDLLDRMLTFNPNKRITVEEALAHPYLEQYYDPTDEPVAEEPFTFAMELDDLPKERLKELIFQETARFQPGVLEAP

On to `COc1ccc(NC(=O)c2cccc(/C=C3\CC(=O)N(c4ccc(C)cc4)C3=O)c2)cc1`, for which the inhibition entry in [1] was “Dose-dependent effect”; in series [12], “Dose-dependent effect”; in series [13], “Dose-dependent effect”; in series [19], 93.8%; in series [21], 50 to 70%. Also, the Activity in [2] was 5%; in series [5], 1.5%; in series [6], 5.4%; in [10], 0.8%; in [11], “Not Active”; in [18], 13.1%. Further, the Activity was 4.8% in series [20] and 12.5% in [24]. In addition, the IC50 in [3], in [15] and in [17] was above 100 µM throughout. The outcome in [4] and in [14] was Active. Moreover, the inhibition entry in [7] and in [8] was “Active” in each case. In addition, in [9], the inhibition at 2.5 µM was 30%. The viability at 24 h, 1 µM in series [16] amounted to 79.9%; in series [22] it was 72.6%. Further, the viability at 72 h, 5 µM in series [23] came out at 76.9%.
